The record followed here is ChEMBL document CHEMBL1124161, “4-Hydroxy-3-quinolinecarboxamides with antiarthritic and analgesic activities” (J Med Chem, 1988).

Experiment [1] has as its system Mus musculus. The experiment is described as follows: Analgesic activity against acetic acid induced writhing test in mouse after peroral administration. It is filed as functional.
Experiment [2] concerns Rattus norvegicus. Kind of experiment: Antiinflammatory activity against carrageenan-induced foot edema in rat after oral administration of 20 mg/kg; IA=Inactive. Set-up: dose 20 mg/kg. It is filed as functional, organism-based.
Experiment [3] deals with Mus musculus. Kind of experiment: Analgesic activity against acetic acid induced writhing test in mouse after peroral administration at 100 mg/kg; IA=Inactive. It is filed as functional, organism-based. Also on record: dose 100 mg/kg. Summed up:
(§1)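 Female mice (20–22 g), groups of 10, fasted 7 h; drug given orally 30 min before intraperitoneal injection of 0.2 mL 1% aqueous acetic acid. Stretching/writhing movements counted from minute 5 to 20 after irritant.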

For experiment [4], the system named is Rattus norvegicus. The experiment is described as follows: Anti-arthritis activity against adjuvant-induced arthritis in rats after peroral administration. It is filed as functional. Summed up: (§2)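 Groups of five male Lewis rats, 40–50 days old, given intraplantar injection in right hind paw of 0.6 mg Mycobacterium butyricum in 0.1 mL Bayol 55. Drug given in food from adjuvant day to day 17. Injected and noninjected hind paw volumes measured day 17 against normal controls. ED50 by least-squares curve fitting or Litchfield–Wilcoxon probit.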

Experiment [5] deals with Rattus norvegicus. The experiment is described as follows: Ulcerogenic effect after oral administration (gastric ulcer). It is filed as functional. Summed up: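 Groups of eight female rats (120–150 g), fasted 24 h, dosed orally; killed 7 h later and stomachs scored. Ulceration index = (mean ulcer degree × rats with ulcers / number of rats) × 100, ulcers being scores above 0.5. ED100 (index 100, max 300) read graphically.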

The species entered for experiment [6] is Rattus norvegicus. Kind of experiment: Antiarthritis activity against adjuvant-induced arthritis in rats. It is filed as functional. Summed up:
as §2

The subject of experiment [7] is Rattus norvegicus. The experiment is described as follows: Antiinflammatory activity against carrageenan-induced foot edema in rat after peroral administration. It is filed as functional. Conditions: po. Put shortly:
(§3)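 Groups of eight male Sprague-Dawley rats (150–180 g) dosed orally at the time of subplantar injection of 0.5 mg carrageenin. Paw volume difference measured before and 5 h after injection. Expressed as ED40, estimated graphically or by Litchfield–Wilcoxon probit analysis.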

For experiment [8], the target named is T1, Polyunsaturated fatty acid 5-lipoxygenase (Rattus norvegicus, UniProt P12527).
T1 sequence (P12527 whole entry): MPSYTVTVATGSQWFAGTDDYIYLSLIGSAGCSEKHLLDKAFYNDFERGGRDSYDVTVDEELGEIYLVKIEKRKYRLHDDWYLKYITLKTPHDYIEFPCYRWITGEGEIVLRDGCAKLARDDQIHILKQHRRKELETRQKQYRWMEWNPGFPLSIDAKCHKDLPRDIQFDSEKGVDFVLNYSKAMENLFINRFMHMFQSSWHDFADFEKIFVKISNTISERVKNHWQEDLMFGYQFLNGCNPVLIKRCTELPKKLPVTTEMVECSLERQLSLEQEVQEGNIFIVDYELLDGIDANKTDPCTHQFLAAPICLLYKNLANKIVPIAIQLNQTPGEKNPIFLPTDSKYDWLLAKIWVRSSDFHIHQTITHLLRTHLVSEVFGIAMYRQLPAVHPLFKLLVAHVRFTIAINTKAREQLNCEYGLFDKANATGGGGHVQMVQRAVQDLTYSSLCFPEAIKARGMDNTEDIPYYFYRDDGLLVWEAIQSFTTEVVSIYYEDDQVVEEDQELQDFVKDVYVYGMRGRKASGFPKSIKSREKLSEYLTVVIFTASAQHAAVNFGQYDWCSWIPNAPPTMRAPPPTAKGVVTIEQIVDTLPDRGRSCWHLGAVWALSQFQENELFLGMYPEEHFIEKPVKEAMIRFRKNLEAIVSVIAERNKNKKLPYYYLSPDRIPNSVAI
Kind of experiment: Inhibition of 5-lipoxygenase from rat peritoneal neutrophils in vitro.

The target of a further experiment is T2, Cyclooxygenase (Bos taurus, UniProt O62664+O62698).
T2 sequence (O62664 whole entry): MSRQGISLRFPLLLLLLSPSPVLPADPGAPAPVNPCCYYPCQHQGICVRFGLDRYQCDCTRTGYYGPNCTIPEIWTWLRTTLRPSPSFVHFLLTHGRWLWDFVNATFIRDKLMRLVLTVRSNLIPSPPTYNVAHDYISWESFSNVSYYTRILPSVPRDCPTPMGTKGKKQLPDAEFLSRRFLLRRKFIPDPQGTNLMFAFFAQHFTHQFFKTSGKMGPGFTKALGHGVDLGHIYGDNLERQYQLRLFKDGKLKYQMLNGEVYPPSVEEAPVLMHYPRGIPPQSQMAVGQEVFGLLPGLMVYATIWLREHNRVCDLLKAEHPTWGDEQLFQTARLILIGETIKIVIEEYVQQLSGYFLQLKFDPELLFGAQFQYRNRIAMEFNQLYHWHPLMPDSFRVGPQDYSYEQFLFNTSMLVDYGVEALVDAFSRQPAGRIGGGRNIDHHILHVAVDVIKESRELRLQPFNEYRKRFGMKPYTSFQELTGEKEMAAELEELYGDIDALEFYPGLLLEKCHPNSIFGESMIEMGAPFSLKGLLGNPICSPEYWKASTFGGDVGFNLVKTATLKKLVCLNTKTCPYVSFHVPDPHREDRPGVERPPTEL
T2 sequence (O62698 whole entry): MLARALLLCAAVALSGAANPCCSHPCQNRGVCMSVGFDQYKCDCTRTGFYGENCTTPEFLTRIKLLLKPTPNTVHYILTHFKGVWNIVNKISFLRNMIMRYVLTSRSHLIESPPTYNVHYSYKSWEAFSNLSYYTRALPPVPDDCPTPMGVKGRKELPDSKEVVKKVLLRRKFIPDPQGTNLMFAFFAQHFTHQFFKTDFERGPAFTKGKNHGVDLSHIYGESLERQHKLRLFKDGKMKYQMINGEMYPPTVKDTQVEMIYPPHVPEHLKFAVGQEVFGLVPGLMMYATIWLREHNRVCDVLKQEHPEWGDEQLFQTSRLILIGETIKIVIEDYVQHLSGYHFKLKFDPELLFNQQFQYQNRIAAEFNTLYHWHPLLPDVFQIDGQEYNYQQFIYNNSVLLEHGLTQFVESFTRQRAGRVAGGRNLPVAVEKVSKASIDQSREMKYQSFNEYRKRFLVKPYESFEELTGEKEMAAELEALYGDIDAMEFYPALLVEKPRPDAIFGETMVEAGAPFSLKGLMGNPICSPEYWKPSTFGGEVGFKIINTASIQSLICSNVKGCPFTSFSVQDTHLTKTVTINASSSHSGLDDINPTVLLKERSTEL
The experiment is described as follows: Inhibition of bovine Prostaglandin G/H synthase in seminal vesicle microsomes in vitro.

Experiment [9] relates to Mus musculus. Kind of experiment: Analgesic activity against acetic acid induced writhing test in mouse administered po at 100 mg/kg; IA=Inactive. Set-up: dose 100 mg/kg. It is filed as functional, organism-based. Summed up: as §1
Background: Writhing tests count abdominal constrictions after an irritant is injected.

For experiment [10], the system named is Rattus norvegicus. The experiment is described as follows: Antiarthritis activity against adjuvant-induced arthritis in rats administered po at 10 mg/kg; IA=Inactive. Set-up: dose 10 mg/kg. It is filed as functional, organism-based.
For experiment [11], the system named is Rattus norvegicus. Kind of experiment: Antiinflammatory activity against carrageenan-induced foot edema after peroral administration in rat. Conditions: po. It is filed as functional. Summed up: as §3
The subject of experiment [12] is Rattus norvegicus. Kind of experiment: Antiarthritis activity against adjuvant-induced arthritis in rats at 25 mg/kg; IA=Inactive. The format is functional, organism-based. Also on record: dose 25 mg/kg.
Experiment [13] relates to Mus musculus. Kind of experiment: Analgesic activity against acetic acid induced writhing test in mouse after peroral administration at 100 mg/kg; IA=Inactive.
For experiment [14], the system named is Mus musculus. The experiment is described as follows: Analgesic activity against acetic acid induced writhing test in mouse administered po at 50 mg/kg; IA=Inactive. It is filed as functional, organism-based. Set-up: dose 50 mg/kg. Summed up:
as §1

Experiment [15] concerns Rattus norvegicus. Kind of experiment: Antiarthritis activity against adjuvant-induced arthritis in rats after peroral administration at 15 mg/kg; IA=Inactive. It is filed as functional, organism-based. Set-up: dose 15 mg/kg. Summed up: as §2
The test system of experiment [16] is Rattus norvegicus. Kind of experiment: Antiinflammatory activity against carrageenan-induced foot edema in rat after peroral administration of 100 mg/kg; IA=Inactive. Set-up: dose 100 mg/kg. It is filed as functional, organism-based. Background: In the carrageenan paw model, swelling and tenderness develop within hours.
[17] abbreviates: Mus musculus, po, read-out: ED50.
The mark [18] stands for this setting: Rattus norvegicus, po, read-out: ED50.

Active and inactive are the calls of the source. The calls are words filed in the database; no cut-off is given here.

The term ED50 denotes the dose at which the effect has come halfway, by size or by number of responders. On to `O=C(Nc1nccs1)c1c(-c2ccccc2)nc2c(C(F)(F)F)cccc2c1O`, for which the ED50 in the experiment on Mus musculus [1] (setting [17]) worked out at 50 mg/kg. The ED50 result in the experiment on Rattus norvegicus [2] was “inactive”.

In the case of `CC(=O)OC(c1nc2c(C(F)(F)F)cccc2c(O)c1C(=O)Nc1ccccn1)C(C)C` (centres undefined), the ED50 result in the experiment with Mus musculus [3] is “inactive”. Moreover, in the experiment with Rattus norvegicus [4] (setting [18]), the 50% effective dose (ED50) was at least 5 mg/kg.

Usually IC50 stands for the concentration that gives 50% inhibition. Higher therefore signals weaker potency in that assay. In the case of `CCC(O)c1nc2c(C(F)(F)F)cccc2c(O)c1C(=O)Nc1nccs1` (stereo in doubt; 89), the 50% effective dose (ED50) in the experiment with Mus musculus [1] was 3 mg/kg; in the experiment listed under Rattus norvegicus [6], 2 mg/kg; in the experiment on Rattus norvegicus [4], 1.6 mg/kg. The ED100 in the experiment with Rattus norvegicus [5] turned out to be 12 mg/kg. The compound also registered an ED40 in the experiment on Rattus norvegicus [7] of 5 mg/kg. Besides, the 50% inhibitory concentration (IC50) in experiment [8] amounted to 1100 nM; on Cyclooxygenase, 200 nM.

For `CCC(=O)OC(c1nc2c(C(F)(F)F)cccc2c(O)c1C(=O)Nc1ccccn1)C(C)C` (centres undefined), the ED50 entry in the experiment with Mus musculus [9] was “inactive”. The median effective dose (ED50) in the experiment on Rattus norvegicus [4] (setting [18]) is 5 mg/kg.

Regarding `O=C(Nc1nccs1)c1c(C(O)C2CCCCC2)nc2c(C(F)(F)F)cccc2c1O` (centres undefined), the ED50 result in the experiment with Mus musculus [9] and in the experiment with Rattus norvegicus [10] was “inactive” in each case. This compound registered an ED40 in the experiment with Rattus norvegicus [11] of over 100 mg/kg.

`O=C(Nc1nccs1)c1c(CO)nc2c(C(F)(F)F)cccc2c1O`: the ED50 result in the experiment on Rattus norvegicus [12] and in the experiment with Mus musculus [13] was “inactive” throughout.

Regarding `Cc1cc(NC(=O)c2cnc3c(C(F)(F)F)cccc3c2O)no1`, the ED50 result in the experiment on Mus musculus [14] is “inactive”.

Turning to `Cc1cnc(NC(=O)c2cnc3c(C(F)(F)F)cccc3c2O)s1`, in the experiment on Mus musculus [14], the ED50 result was “inactive”.

In the case of `CC(C)(C)C(O)c1nc2c(C(F)(F)F)cccc2c(O)c1C(=O)Nc1nccs1` (centres undefined), the ED50 in the experiment with Mus musculus [1] (setting [17]) is 50 mg/kg; with Rattus norvegicus [4] (setting [18]) it was 1.5 mg/kg. In addition, in the experiment with Rattus norvegicus [11], the ED40 is 4 mg/kg.

With `C[C@@H](N)c1nc2c(C(F)(F)F)cccc2c(O)c1C(=O)Nc1nccs1`, the ED50 in the experiment on Mus musculus [1] (setting [17]) was over 100 mg/kg. The ED50 entry in the experiment on Rattus norvegicus [15] is “inactive”.

Turning to `CC(C)c1ccc2nc(C(F)(F)F)c(C(=O)Nc3nccs3)c(O)c2c1`, the ED50 in the experiment with Mus musculus [1] (setting [17]) was over 100 mg/kg. Besides, in the experiment with Rattus norvegicus [16], the ED50 result was “inactive”.

Regarding `CCC(OC(C)=O)c1nc2c(C(F)(F)F)cccc2c(O)c1C(=O)Nc1nccs1` (centres undefined), in the experiment on Mus musculus [9], the ED50 result was “inactive”. Also, the ED50 with Rattus norvegicus [4] (setting [18]) came out at 4 mg/kg.
